This is an account of results in ChEMBL document CHEMBL4406801, “Novel Human Aminopeptidase N Inhibitors: Discovery and Optimization of Subsite Binding Interactions” (J Med Chem, 2019).

Data set [1] has as its target T1, Aminopeptidase N (Homo sapiens, UniProt P15144). Put plainly: Inhibition of soluble human APN ectodomain stably expressed in HEK293 GnTI(-) cells using H-Leu-NHMec as substrate preincubated for 10 mins followed by substrate addition and measured for 1 hr by spectrofluorimetric method. The following applies: read-out: Ki(app).
For data set [2], the target named is Matrix metalloproteinase-9 (Homo sapiens, UniProt P14780). Briefly: Inhibition of MMP9 (unknown origin) using QF-24 as substrate preincubated for 1 hr followed by substrate addition and measured at 1 min interval for 1 hr by fluorescence assay.
In data set [3] the target is 72 kDa type IV collagenase (Homo sapiens, UniProt P08253). Briefly: Inhibition of MMP2 (unknown origin) using QF-24 as substrate preincubated for 1 hr followed by substrate addition and measured at 1 min interval for 1 hr by fluorescence assay.
Data set [4] deals with T2, Matrilysin (Homo sapiens) (UniProt P09237).
T2 sequence (whole entry): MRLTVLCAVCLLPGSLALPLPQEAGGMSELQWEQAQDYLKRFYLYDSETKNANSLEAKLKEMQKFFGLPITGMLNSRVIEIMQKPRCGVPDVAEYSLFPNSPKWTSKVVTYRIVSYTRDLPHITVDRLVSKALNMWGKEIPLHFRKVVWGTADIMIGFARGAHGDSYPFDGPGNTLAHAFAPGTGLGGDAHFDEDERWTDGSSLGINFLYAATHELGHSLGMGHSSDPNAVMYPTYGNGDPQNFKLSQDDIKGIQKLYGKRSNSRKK
Briefly: Inhibition of MMP7 (unknown origin) using QF-24 as substrate preincubated for 1 hr followed by substrate addition and measured at 1 min interval for 1 hr by fluorescence assay.

The target of data set [5] is Neutrophil collagenase (Homo sapiens) (UniProt P22894). Briefly: Inhibition of MMP8 (unknown origin) using QF-24 as substrate preincubated for 1 hr followed by substrate addition and measured at 1 min interval for 1 hr by fluorescence assay.
Data set [6] is described as follows: Inhibition of Plasmodium falciparum M1 aminopeptidase. The following applies: read-out: Ki(app).
The nature of data set [7]: Solubility of the compound in methanol. The format is physicochemical.
The target in data set [8] is T1, Aminopeptidase N. Put plainly: Potency index, ratio of bestatin Ki(app) to test compound Ki(app) for soluble human APN ectodomain stably expressed in HEK293 GnTI(-) cells. The format is cell-based.
Data set [9] has as its target T1, Aminopeptidase N. Put plainly: Potency index, ratio of tosedostat Ki(app) to test compound Ki(app) for soluble human APN ectodomain stably expressed in HEK293 GnTI(-) cells. In kind it is cell-based.
The nature of data set [10]: Half life in mouse liver microsomes at 1 uM in presence of NADPH. The format is ADME, Microsome.
The nature of data set [11]: Cytotoxicity against human AD293 cells measured after 72 hrs by celltitre-blue assay. In kind it is cell-based.
A short description of data set [12]: Half life in human liver microsomes at 1 uM in presence of NADPH. The format is ADME, Microsome.
The nature of data set [13]: Kinetic solubility of the compound in 0.01 M HCl at pH 2 after 30 mins by nephelometry. In kind it is physicochemical. The following applies: read-out: Kinetic_solubility. In short, it runs like this:
(§1)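 Kinetic solubility read by nephelometry under pH 2 (stomach-like) and pH 6.5 (upper fasted small intestine-like) conditions.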

Data set [14] can be described thus: Kinetic solubility of the compound in phosphate buffer at pH 6.5 after 30 mins by nephelometry. The format is physicochemical. To be noted: read-out: Kinetic_solubility. In short, it runs like this: as §1
Data set [15] is described as follows: Half life in human plasma at 1000 ng/ml by LC-MS analysis. The format is ADME, cell-free.
Data set [16] is described as follows: Partition coefficient, log D of compound at pH 7.4 by HPLC analysis. The format is physicochemical. To be noted: octanol/water. In short, it runs like this: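 LogD at pH 7.4 estimated by a chromatographic method.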
The nature of data set [17]: Half life in Swiss mouse plasma at 1000 ng/ml by LC-MS analysis. The format is ADME, cell-free.
Data set [18] is described as follows: Intrinsic clearance in human liver microsomes assessed per mg protein at 1 uM in presence of NADPH. In kind it is ADME, Microsome. The following applies: read-out: CLH.
A short description of data set [19]: Intrinsic clearance in mouse liver microsomes assessed per mg protein at 1 uM in presence of NADPH. The format is ADME, Microsome. The following applies: read-out: CLH.

pIC50, pKi: −log10 of the molar value. ≈ marks a conversion by molar mass, not a printed value. Calls of active or inactive are those of the source. No cut-off for these calls is given here.

Neutrophil collagenase (Homo sapiens), sequence (P22894 101-467 limits assumed): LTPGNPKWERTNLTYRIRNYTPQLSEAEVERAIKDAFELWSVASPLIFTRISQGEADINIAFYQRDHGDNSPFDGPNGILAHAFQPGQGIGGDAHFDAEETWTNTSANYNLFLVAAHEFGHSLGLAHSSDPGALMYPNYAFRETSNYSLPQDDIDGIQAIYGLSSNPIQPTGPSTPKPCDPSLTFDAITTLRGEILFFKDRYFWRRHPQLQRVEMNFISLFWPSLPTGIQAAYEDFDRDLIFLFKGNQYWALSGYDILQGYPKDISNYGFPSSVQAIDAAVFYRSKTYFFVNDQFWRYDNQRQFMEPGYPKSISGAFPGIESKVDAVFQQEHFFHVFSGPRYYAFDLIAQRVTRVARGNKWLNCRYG
T1 sequence (P15144 whole entry, the tested form may be a part): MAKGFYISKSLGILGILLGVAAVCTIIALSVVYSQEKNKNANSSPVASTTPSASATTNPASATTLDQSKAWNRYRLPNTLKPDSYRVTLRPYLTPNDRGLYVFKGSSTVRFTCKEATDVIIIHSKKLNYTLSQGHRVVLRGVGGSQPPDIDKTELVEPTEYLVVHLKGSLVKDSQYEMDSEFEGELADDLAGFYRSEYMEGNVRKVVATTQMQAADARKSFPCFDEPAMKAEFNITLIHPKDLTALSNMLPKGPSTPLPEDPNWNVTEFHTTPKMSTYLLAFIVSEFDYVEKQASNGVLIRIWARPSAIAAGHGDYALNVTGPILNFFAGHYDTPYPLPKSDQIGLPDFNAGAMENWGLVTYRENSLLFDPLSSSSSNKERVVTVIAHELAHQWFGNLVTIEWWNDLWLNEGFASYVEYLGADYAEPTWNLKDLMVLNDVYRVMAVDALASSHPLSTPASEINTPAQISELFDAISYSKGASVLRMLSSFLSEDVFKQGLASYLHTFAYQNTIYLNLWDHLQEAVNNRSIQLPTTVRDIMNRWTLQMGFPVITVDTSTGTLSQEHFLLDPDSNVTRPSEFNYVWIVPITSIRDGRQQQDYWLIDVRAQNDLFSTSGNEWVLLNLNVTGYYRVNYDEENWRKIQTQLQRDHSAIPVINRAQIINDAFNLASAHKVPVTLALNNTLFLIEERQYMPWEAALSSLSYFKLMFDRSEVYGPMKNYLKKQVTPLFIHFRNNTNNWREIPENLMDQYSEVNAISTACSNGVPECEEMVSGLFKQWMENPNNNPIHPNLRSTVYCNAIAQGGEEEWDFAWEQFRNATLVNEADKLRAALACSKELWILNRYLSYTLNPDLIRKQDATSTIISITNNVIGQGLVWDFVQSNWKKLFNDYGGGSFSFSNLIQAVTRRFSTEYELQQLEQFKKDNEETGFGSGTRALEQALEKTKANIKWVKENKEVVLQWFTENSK
Matrix metalloproteinase-9, sequence (P14780 whole entry): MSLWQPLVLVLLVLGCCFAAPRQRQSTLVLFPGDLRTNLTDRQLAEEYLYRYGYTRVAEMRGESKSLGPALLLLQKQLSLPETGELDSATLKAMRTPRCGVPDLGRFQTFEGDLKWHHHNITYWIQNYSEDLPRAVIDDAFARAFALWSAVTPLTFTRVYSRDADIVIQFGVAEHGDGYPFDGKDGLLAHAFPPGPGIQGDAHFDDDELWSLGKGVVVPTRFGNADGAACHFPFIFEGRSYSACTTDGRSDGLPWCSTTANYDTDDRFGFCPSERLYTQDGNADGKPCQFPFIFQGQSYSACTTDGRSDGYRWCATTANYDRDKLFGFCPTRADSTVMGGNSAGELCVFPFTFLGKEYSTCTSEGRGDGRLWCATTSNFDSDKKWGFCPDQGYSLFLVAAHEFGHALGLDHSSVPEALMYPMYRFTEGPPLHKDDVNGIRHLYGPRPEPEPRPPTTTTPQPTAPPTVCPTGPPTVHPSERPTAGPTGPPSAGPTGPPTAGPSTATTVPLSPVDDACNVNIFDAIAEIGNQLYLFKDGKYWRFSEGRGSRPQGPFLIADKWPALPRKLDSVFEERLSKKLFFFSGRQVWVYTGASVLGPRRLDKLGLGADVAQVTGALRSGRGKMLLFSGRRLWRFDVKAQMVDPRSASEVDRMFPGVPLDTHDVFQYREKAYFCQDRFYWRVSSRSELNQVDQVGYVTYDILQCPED
72 kDa type IV collagenase, sequence (P08253 whole entry): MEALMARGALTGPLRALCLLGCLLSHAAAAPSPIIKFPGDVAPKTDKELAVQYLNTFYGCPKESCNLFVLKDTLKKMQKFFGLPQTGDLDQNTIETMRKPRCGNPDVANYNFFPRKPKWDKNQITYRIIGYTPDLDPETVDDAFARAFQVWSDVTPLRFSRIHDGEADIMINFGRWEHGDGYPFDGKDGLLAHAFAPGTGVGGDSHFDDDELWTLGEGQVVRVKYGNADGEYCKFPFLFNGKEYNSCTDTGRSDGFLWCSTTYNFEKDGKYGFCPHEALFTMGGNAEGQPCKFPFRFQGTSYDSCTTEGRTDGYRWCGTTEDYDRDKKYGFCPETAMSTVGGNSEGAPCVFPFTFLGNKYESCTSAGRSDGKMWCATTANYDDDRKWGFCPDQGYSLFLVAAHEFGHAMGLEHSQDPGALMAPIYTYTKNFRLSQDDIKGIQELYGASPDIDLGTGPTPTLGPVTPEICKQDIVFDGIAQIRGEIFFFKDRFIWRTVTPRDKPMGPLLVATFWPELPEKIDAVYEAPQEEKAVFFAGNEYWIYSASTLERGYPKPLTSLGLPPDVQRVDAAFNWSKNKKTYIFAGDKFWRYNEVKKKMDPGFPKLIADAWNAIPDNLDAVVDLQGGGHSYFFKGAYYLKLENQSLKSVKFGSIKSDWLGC

With `O=C(NO)C(NCc1ccc(F)c(O)c1)c1ccc(-c2cc(F)c(F)c(F)c2)cc1` (stereo not drawn), the pKi on Aminopeptidase N [1] is below 3.00.

As for `CC(C)C[C@@H](C(=O)N[C@H](C(=O)OC1CCCC1)c1ccccc1)[C@H](O)C(=O)NO` [TOSEDOSTAT], the pIC50 in data set [2] was 5.82; in data set [3], 6.72. Further, the pKi was 5.93 on Aminopeptidase N [1] and 5.21 in data set [6]. Moreover, the inhibition entry in data set [4] and in data set [5] was “Active” in each case.

`O=C(Cc1ccc(O)cc1)NC(C(=O)NO)c1ccc(-c2cc(F)c(F)c(F)c2)cc1` (stereo not drawn): the solubility result in [7] is on record as “Insoluble”.

As to `O=C(Cc1ccc(F)c(O)c1)NC(C(=O)NO)c1ccc(-c2cc(F)c(F)c(F)c2)cc1` (stereo not drawn), the solubility entry in data set [7] is “Insoluble”.

For `O=C(Cc1ccc(O)c(O)c1)NC(C(=O)NO)c1ccc(-c2cc(F)c(F)c(F)c2)cc1` (stereo not drawn), the solubility result in [7] is recorded as “Insoluble”.

As to `COC(=O)C(NC(=O)CC(=O)O)c1ccc(-c2cc(F)c(F)c(F)c2)cc1` (stereo not drawn), the solubility entry in data set [7] is listed as “Insoluble”.

On to `CC(C)(C)C(=O)NC(C(=O)NO)c1ccc(-c2cc(F)c(F)c(F)c2)cc1` (stereo not drawn), for which the results for the pKi (on Aminopeptidase N [1]; in data set [6]) were 6.93 and 6.48, respectively. Also, the Ratio Ki(app) at Aminopeptidase N [8] and at Aminopeptidase N [9] was 10 to 20 throughout. In addition, the inhibition result in [4] and in [5] was “inactive” throughout.

`CNC(=O)[C@@H](NC(=O)[C@H](CC(C)C)[C@H](O)C(=O)NO)C(C)(C)C`: the inhibition entry in data set [4] and in [5] was “Active” throughout.

`NS(=O)(=O)Nc1ccc(C(=O)NC(C(=O)NO)c2ccc(-c3cc(F)c(F)c(F)c3)cc2)cc1` (stereo not drawn): the results for the pIC50 in data set [2] and in [3] were below 4.00 and 5.68, respectively. Moreover, the half-life at 1 µM in data set [10] and in [12] was above 4.17 h in each case. Besides, in data set [11], the CC50 at 72 h was found to be 149 µM. Further, the pKi on Aminopeptidase N [1] was 8.09. In addition, the inhibition entry in [4] and in data set [5] was “inactive” throughout. The solubility kinetic at 0.5 h in [13] fell in the range of 6.3 to 12.5 µg/mL (≈ 12.7 to 25.3 µM); in data set [14], 12.5 to 25 µg/mL (≈ 25.3 to 50.6 µM). For the same molecule, the half-life at 1000 ng/ml in [15] and in data set [17] was above 17 h in each case. For the same molecule, the logD in data set [16] worked out at 2.6. Moreover, the microsomal CLint at 1 µM in data set [18] and in data set [19] was below 7 µL/min/mg in each case.

On to `O=C(NC(C(=O)NO)c1ccc(-c2cc(F)c(F)c(F)c2)cc1)c1ccc(O)c(O)c1` (stereo not drawn), for which the solubility entry in data set [7] is “Insoluble”.

For the molecule `O=C(Cc1ccc(O)c(F)c1)NC(C(=O)NO)c1ccc(-c2cc(F)c(F)c(F)c2)cc1` (stereo not drawn), the solubility result in [7] is “Insoluble”.

`CS(=O)(=O)Nc1ccc(C(=O)NC(C(=O)NO)c2ccc(-c3cc(F)c(F)c(F)c3)cc2)cc1` (stereo not drawn): the pIC50 in data set [2] was below 4.00; in [3] it was 5.89. For the same molecule, the half-life at 1 µM in data set [10] and in [12] was above 4.17 h in each case. The molecule further displayed a CC50 at 72 h in [11] of 41 µM. Further, the negative logarithm of the Ki (pKi) at Aminopeptidase N [1] was 8.35. Further, the Ratio Ki(app) on Aminopeptidase N [8] was determined as 527. Also, the inhibition entry in [4] and in data set [5] was “inactive” throughout. Moreover, the solubility kinetic at 0.5 h in data set [13] and in data set [14] was 12.5 to 25 µg/mL (≈ 25.3 to 50.7 µM) in each case. Besides, the half-life at 1000 ng/ml in data set [15] and in [17] was above 17 h each time. This molecule also yielded a logD in data set [16] of 2.8. Further, the microsomal CLint at 1 µM in data set [18] and in data set [19] was below 7 µL/min/mg in each case.

On to `CC(C)C[C@H](NC(=O)[C@@H](O)[C@H](N)Cc1ccccc1)C(=O)O` [UBENIMEX], for which, in data set [6], the pKi is 5.82.
